Source: ChEMBL document CHEMBL5107946, “SF5- and SCF3-substituted tetrahydroquinoline compounds as potent bactericidal agents against multidrug-resistant persister Gram-positive bacteria” (RSC Med Chem, 2021)
Converted amounts (≈) assume the structure as drawn. The source made the active and inactive calls. The calls are words filed in the database; no cut-off is given here.

Experiments:
Staphylococcus aureus [1] = assay: Antibacterial activity against Staphylococcus aureus ATCC 25923 assessed as bacterial growth inhibition incubated for 18 to 20 hrs by CLSI based broth microdilution assay; assay type: functional; conditions: time 18-20 hrs
How it was run: (§1)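 CLSI broth microdilution; compounds and control antibiotics made up at 10 mg mL−1 in DMSO (stock), serially diluted 1:2 across the plate. Inoculum adjusted to 0.5 McFarland, then diluted 1:100 into wells. Plates incubated static at 37 °C for 18–20 h before MIC read.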

Staphylococcus aureus [2] = assay: Antibacterial activity against methicillin-resistant Staphylococcus aureus USA300 assessed as bacterial growth inhibition incubated for 18 to 20 hrs by CLSI based broth microdilution assay; assay type: functional; conditions: time 18-20 hrs; how it was run: as §1
Enterococcus faecalis [3] = assay: Antibacterial activity against Enterococcus faecalis ATCC 29212 assessed as bacterial growth inhibition incubated for 18 to 20 hrs by CLSI based broth microdilution assay; assay type: functional; conditions: time 18-20 hrs; how it was run: as §1
Enterococcus faecalis [4] = assay: Antibacterial activity against vancomycin-resistant Enterococcus faecalis ATCC 51575 assessed as bacterial growth inhibition incubated for 18 to 20 hrs by CLSI based broth microdilution assay; assay type: functional; conditions: time 18-20 hrs; how it was run: as §1
Staphylococcus aureus [5] = assay: Bactericidal activity against Staphylococcus aureus ATCC 25923 assessed as reduction in colony forming unit incubated for 20 hrs; assay type: functional
How it was run: (§2)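 Follows the broth microdilution MIC plate. 4 μL taken from each well without growth, spotted in duplicate on tryptic soy agar and incubated static at 37 °C for 20 h. MBC taken as the concentration giving 99.9% reduction in CFU.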

Staphylococcus aureus [6] = assay: Bactericidal activity against methicillin-resistant Staphylococcus aureus USA300 assessed as reduction in colony forming unit incubated for 20 hrs; assay type: functional; how it was run: as §2
Staphylococcus aureus [7] = assay: Bactericidal activity against methicillin-resistant Staphylococcus aureus ATCC 33592 assessed as reduction in colony forming unit incubated for 20 hrs; assay type: functional; how it was run: as §2
Enterococcus faecalis [8] = assay: Bactericidal activity against vancomycin-resistant Enterococcus faecalis ATCC 51575 assessed as reduction in colony forming unit incubated for 20 hrs; assay type: functional; how it was run: as §2
Staphylococcus aureus [9] = assay: Antibacterial activity against methicillin-resistant Staphylococcus aureus USA300 (ARLG 1561) assessed as bacterial growth inhibition incubated for 18 to 20 hrs by CLSI based broth microdilution assay; assay type: functional; conditions: time 18-20 hrs; how it was run: as §1
Staphylococcus aureus [10] = assay: Antibacterial activity against methicillin-resistant Staphylococcus aureus USA300 (ARLG 1568) assessed as bacterial growth inhibition incubated for 18 to 20 hrs by CLSI based broth microdilution assay; assay type: functional; conditions: time 18-20 hrs; how it was run: as §1
Staphylococcus aureus [11] = assay: Antibacterial activity against methicillin-resistant Staphylococcus aureus USA300 (ARLG 1569) assessed as bacterial growth inhibition incubated for 18 to 20 hrs by CLSI based broth microdilution assay; assay type: functional; conditions: time 18-20 hrs; how it was run: as §1
Staphylococcus aureus [12] = assay: Antibacterial activity against methicillin-resistant Staphylococcus aureus USA300 (ARLG 1570) assessed as bacterial growth inhibition incubated for 18 to 20 hrs by CLSI based broth microdilution assay; assay type: functional; conditions: time 18-20 hrs; how it was run: as §1
Staphylococcus aureus [13] = assay: Antibacterial activity against methicillin-resistant Staphylococcus aureus ST239 (ARLG 1665) assessed as bacterial growth inhibition incubated for 18 to 20 hrs by CLSI based broth microdilution assay; assay type: functional; conditions: time 18-20 hrs; how it was run: as §1
Staphylococcus aureus [14] = assay: Bactericidal activity against methicillin-resistant Staphylococcus aureus ATCC 33592 assessed as reduction in colony forming unit at 1 x MIC incubated for 18 to 24 hrs by Time-kill analysis; assay type: functional, organism-based; conditions: time 18-24 hrs
How it was run: (§3)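 Log-phase time-kill. Overnight TSB culture diluted 1:1000 and grown to OD600 0.6, then diluted 1 in 10 in TSB (about 2.92 × 10^6 CFU per mL). Exposed at 1× or 4× MIC in triplicate at 37 °C. Samples taken at 0, 2, 4, 8, 12 and 24 h, serially diluted in PBS, plated on TSA in duplicate and counted after 18–20 h.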

Staphylococcus aureus [15] = assay: Bactericidal activity against methicillin-resistant Staphylococcus aureus ATCC 33592 assessed as reduction in colony forming unit at 4 x MIC incubated for 18 to 24 hrs by Time-kill analysis; assay type: functional, organism-based; conditions: time 18-24 hrs; how it was run: as §3
Staphylococcus aureus [16] = assay: Bactericidal activity against persister methicillin-resistant Staphylococcus aureus ATCC 33592 assessed as reduction in colony forming unit at 4 x MIC incubated for 6 hrs by Time-kill analysis; assay type: functional, organism-based
How it was run: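 Stationary-phase (persister) time-kill. Overnight TSB culture diluted 1 in 10 in TSB directly (about 2.92 × 10^6 CFU per mL), with no regrowth step. Exposed at 1× or 4× MIC in triplicate at 37 °C. Samples taken at 0, 2, 4 and 6 h, serially diluted in PBS, plated on TSA in duplicate and incubated 18–24 h.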

Cell membrane [17] = assay: Induction of cell membrane permeability in Staphylococcus aureus ATCC 25923 at 1 ug/ml incubated for […] by Sytox green based fluorescence method; conditions: dose 1.0 µg/ml
How it was run: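 Exponential-phase cells (OD600 0.2–0.3) washed three times in PBS and resuspended in PBS + 10% TSB. Sytox green added to 5 μM final and equilibrated 15–30 min in the dark. Fluorescence (ex 504/em 522 nm) read for 10 min baseline, then every 3 min for 3 h after addition. Run in triplicate; 1% Triton X-100 as positive control.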

Cell membrane [18] = assay: Induction of cell membrane permeability in Staphylococcus aureus ATCC 25923 at 2 to 10 ug/ml by DiOC2 dye based flow cytometry assay; conditions: dose 2-10 µg/ml
How it was run: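 Exponential-phase cells (OD600 0.2–0.3) treated at 2 or 10 μg mL−1; bithionol 4 μg mL−1 as positive control. Washed twice in PBS and resuspended in buffer. To-PRO 3 iodide (red) and DiOC2 (green) added and cells analysed at once by flow cytometry. Permeabilization read as the red/green ratio.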

Cell membrane [19] = assay: Induction of cell membrane disruption in Staphylococcus aureus ATCC 25923 at 4 ug/ml incubated for 4 hrs by scanning electron microscopy; conditions: dose 4.0 µg/ml
How it was run: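 Cells grown overnight in TSB, diluted 1:100 and grown to OD600 0.4, then treated for 4 h; bithionol 10 μg mL−1 as positive control, DMSO as negative control. Fixed in chilled 2.5% glutaraldehyde in 0.1 M cacodylate, post-fixed in 1% OsO4, ethanol-dehydrated, dried with HMDS and platinum-coated. Imaged at 5 kV.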

Erythrocyte = assay: Cytotoxicity against human RBC at 20 ug/ml incubated for 30 mins by spectrophotometric method; assay type: toxicity, cell-based; conditions: 0.5 h, dose 20 µg/ml
How it was run: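 Hemolysis of 5% human RBCs exposed to compound at 5–20 μg mL−1 for 30 min at 37 °C. Intact cells were pelleted by centrifugation and supernatant absorbance read at 540 nm. Values are percent of 1% Triton X-100 lysis, with DMSO as negative control. Triplicate.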

Enterococcus faecium [20] = assay: Bactericidal activity against vancomycin-resistant Enterococcus faecium ATCC 700221 assessed as reduction in colony forming unit incubated for 20 hrs; conditions: ATCC 700221, 20 h
Enterococcus faecium [21] = assay: Antibacterial activity against vancomycin-resistant Enterococcus faecium ATCC 700221 assessed as bacterial growth inhibition incubated for 18 to 20 hrs by CLSI based broth microdilution assay

FC(F)(F)c1n[nH]cc1[C@@H]1Nc2ccc(S(F)(F)(F)(F)F)cc2[C@H]2[C@@H]3CC[C@@H](C3)[C@H]21
MIC (Staphylococcus aureus [1]): 2 µg/mL (≈ 4.35 µM)
MIC (Staphylococcus aureus [2]): 4 µg/mL (≈ 8.71 µM)
MIC (Enterococcus faecalis [3]): 4 µg/mL (≈ 8.71 µM)
MIC (Enterococcus faecalis [4]): 4 µg/mL (≈ 8.71 µM)
MBC (Staphylococcus aureus [5]): 8 µg/mL (≈ 17.4 µM)
MBC (Staphylococcus aureus [6]): 8 µg/mL (≈ 17.4 µM)
MBC (Staphylococcus aureus [7]): 4 µg/mL (≈ 8.71 µM)
MBC (Enterococcus faecalis [8]): 8 µg/mL (≈ 17.4 µM)
MIC (Staphylococcus aureus [9]): 2 µg/mL (≈ 4.35 µM)
MIC (Staphylococcus aureus [10]): 2 µg/mL (≈ 4.35 µM)
MIC (Staphylococcus aureus [11]): 2 µg/mL (≈ 4.35 µM)
MIC (Staphylococcus aureus [12]): 2 µg/mL (≈ 4.35 µM)
MIC (Staphylococcus aureus [13]): 2 µg/mL (≈ 4.35 µM)
Activity (Staphylococcus aureus [14]): Active
Activity (Staphylococcus aureus [15]): Active
Activity (Staphylococcus aureus [16]): Active
Activity (Cell membrane [17]): Active
Activity (Cell membrane [18]): Active
Activity (Cell membrane [19]): Active
Activity (Erythrocyte): Non-Toxic
MBC (Enterococcus faecium [20]): 4 µg/mL (≈ 8.71 µM)
MIC (Enterococcus faecium [21]): 2 µg/mL (≈ 4.35 µM)
